What all share (type): functional
The test system of test [1] is Bacillus subtilis. As to the kind of experiment: Antibacterial activity against Bacillus subtilis NCIM 2063 at 100 ug/disk after 24 hrs by agar disk diffusion method. The following applies: NCIM 2063, 24 h, read-out: IZ. Put shortly: (§1)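 Agar disc diffusion on nutrient agar plates pre-inoculated with each bacterium. Sterile 6 mm filter-paper discs were moistened with compound in DMSO at the stated per-disc amount. Plates were incubated at 37 °C, and the growth-inhibition zone diameter was read after 24 h. Each determination was run in triplicate, and the mean of three independent readings is reported.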
On the technique in general: In agar diffusion tests the substance spreads into inoculated agar from a disc or well.

Test [2] relates to Staphylococcus aureus. As to the kind of experiment: Antibacterial activity against Staphylococcus aureus NCIM 5021 at 200 ug/disk after 24 hrs by agar disk diffusion method. The following applies: NCIM 5021, 24 h, read-out: IZ. Put shortly:
as §1

Test [3] deals with Fusarium solani. In words: Antifungal activity against Fusarium solani NCIM 1330 at 100 ug/disk after 48 hrs by agar disk diffusion method. The settings on record: NCIM 1330, 48 h, read-out: IZ. Put shortly:
(§2)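 Fungal disc diffusion on nutrient agar plates pre-inoculated with each fungus. 6 mm sterile paper discs carried the compound in DMSO at the stated amount per disc. Plates were held at 37 °C, and inhibition-zone diameter was measured after 48 h. Values are the mean of three independent triplicate readings.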

The subject of test [4] is Staphylococcus aureus. In words: Antibacterial activity against Staphylococcus aureus NCIM 5021 at 100 ug/disk after 24 hrs by agar disk diffusion method. The following applies: NCIM 5021, 24 h, read-out: IZ. Put shortly:
as §1

Test [5] relates to Proteus vulgaris. In words: Antibacterial activity against Proteus vulgaris NCIM 2027 at 100 ug/disk after 24 hrs by agar disk diffusion method. The following applies: NCIM 2027, 24 h, read-out: IZ. Put shortly: as §1
Test [6] relates to Curvularia lunata. As to the kind of experiment: Antifungal activity against Curvularia lunata NCIM 716 after 48 hrs by microdilution susceptibility method. The following applies: NCIM 716, 48 h. The method in brief:
(§3)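 Broth microdilution MIC; fungal suspensions were inoculated into wells containing compound dissolved in DMSO. Incubation was at 36 °C for 48 h. MIC was recorded as the lowest concentration with no turbidity. Ketoconazole was the reference antifungal.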
(In general: Dilution methods test growth across graded concentrations, often in twofold steps.)

In test [7] the test system is Radical scavenging activity. In words: Antioxidant activity assessed as DPPH free radical scavenging activity at 100 uM after 20 mins. The method in brief:
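DPPH scavenging: compound solutions were added to DPPH in dioxane/ethanol and kept at ambient temperature for 20 min. Absorbance was read at 517 nm. The test–control difference was expressed as percent DPPH radical scavenging.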
(DPPH is a stable violet radical that fades when it is reduced.)

A short description of test [8]: Antioxidant activity assessed as nitric oxide production at 100 uM after 120 mins by Griess reagent method. The method in brief:
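Nitric oxide assay with Griess read-out. At intervals, 0.5 ml of incubation solution was mixed with 0.5 ml Griess reagent (1% sulfanilamide, 0.1% N-naphthylethylenediamine dihydrochloride, 2% o-phosphoric acid in water). The control received an equal amount of solvent and was handled identically.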

In test [9] the test system is Aspergillus niger. As to the kind of experiment: Antifungal activity against Aspergillus niger NCIM 596 at 200 ug/disk after 48 hrs by agar disk diffusion method. The settings on record: NCIM 596, 48 h, read-out: IZ. Put shortly: as §2
The subject of test [10] is Proteus vulgaris. As to the kind of experiment: Antibacterial activity against Proteus vulgaris NCIM 2027 after 24 hrs by microdilution susceptibility method. The settings on record: NCIM 2027, 24 h. Put shortly:
(§4)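 MIC by microdilution susceptibility; compounds in DMSO, bacterial suspensions inoculated into wells. Incubation was at 36 °C for 24 h. MIC is the lowest compound concentration showing no turbidity. Chloramphenicol served as reference antibacterial.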

Test [11] relates to Klebsiella pneumoniae. In words: Antibacterial activity against Klebsiella pneumoniae NCIM 2957 at 200 ug/disk after 24 hrs by agar disk diffusion method. The following applies: NCIM 2957, 24 h, read-out: IZ. Put shortly: as §1
Test [12] deals with Curvularia lunata. In words: Antifungal activity against Curvularia lunata NCIM 716 at 200 ug/disk after 48 hrs by agar disk diffusion method. The following applies: NCIM 716, 48 h, read-out: IZ. Put shortly: as §2
For test [13], the system named is Bacillus subtilis. As to the kind of experiment: Antibacterial activity against Bacillus subtilis NCIM 2063 after 24 hrs by microdilution susceptibility method. The settings on record: NCIM 2063, 24 h. The method in brief: as §4
Test [14] relates to Staphylococcus aureus. As to the kind of experiment: Antibacterial activity against Staphylococcus aureus NCIM 5021 after 24 hrs by microdilution susceptibility method. The following applies: NCIM 5021, 24 h. Put shortly:
as §4

Test [15] has as its system Curvularia lunata. As to the kind of experiment: Antifungal activity against Curvularia lunata NCIM 716 at 100 ug/disk after 48 hrs by agar disk diffusion method. The following applies: NCIM 716, 48 h, read-out: IZ. Put shortly:
as §2

For test [16], the system named is Proteus vulgaris. As to the kind of experiment: Antibacterial activity against Proteus vulgaris NCIM 2027 at 200 ug/disk after 24 hrs by agar disk diffusion method. The settings on record: NCIM 2027, 24 h, read-out: IZ. The method in brief:
as §1

Test [17] deals with Klebsiella pneumoniae. In words: Antibacterial activity against Klebsiella pneumoniae NCIM 2957 at 100 ug/disk after 24 hrs by agar disk diffusion method. The settings on record: NCIM 2957, 24 h, read-out: IZ. The method in brief: as §1
In test [18] the test system is Fusarium solani. As to the kind of experiment: Antifungal activity against Fusarium solani NCIM 1330 at 200 ug/disk after 48 hrs by agar disk diffusion method. The following applies: NCIM 1330, 48 h, read-out: IZ. Put shortly: as §2
In test [19] the test system is Klebsiella pneumoniae. In words: Antibacterial activity against Klebsiella pneumoniae NCIM 2957 after 24 hrs by microdilution susceptibility method. The settings on record: NCIM 2957, 24 h. Put shortly:
as §4

Test [20] deals with Fusarium solani. In words: Antifungal activity against Fusarium solani NCIM 1330 after 48 hrs by microdilution susceptibility method. The following applies: NCIM 1330, 48 h. Put shortly: as §3
Test [21] concerns Aspergillus niger. As to the kind of experiment: Antifungal activity against Aspergillus niger NCIM 596 after 48 hrs by microdilution susceptibility method. The following applies: NCIM 596, 48 h. The method in brief:
as §3

Test [22] deals with Bacillus subtilis. As to the kind of experiment: Antibacterial activity against Bacillus subtilis NCIM 2063 at 200 ug/disk after 24 hrs by agar disk diffusion method. The following applies: NCIM 2063, 24 h, read-out: IZ. The method in brief: as §1
Test [23] relates to Aspergillus niger. As to the kind of experiment: Antifungal activity against Aspergillus niger NCIM 596 at 100 ug/disk after 48 hrs by agar disk diffusion method. The following applies: NCIM 596, 48 h, read-out: IZ. The method in brief:
as §2

Values after ≈ are worked out from the molar mass of the structure shown.

As for `N=C1ON=C(N)C1C(CC(=O)c1ccc(Cl)cc1)C(=O)c1ccc(Cl)cc1` (stereo not given), the zone of inhibition at 100 µg/disc in the test with Bacillus subtilis [1] came out at 28 mm; in the test with Fusarium solani [3] it was 33 mm; in the test on Staphylococcus aureus [4] it was 29 mm; in the test on Proteus vulgaris [5], 25 mm; in the test with Curvularia lunata [15], 32 mm; with Klebsiella pneumoniae [17], 25 mm. In addition, in the test with Aspergillus niger [23], the zone of inhibition at 100 µg/disc was 26 mm. Further, the zone of inhibition at 200 µg/disc is 32 mm in the test on Staphylococcus aureus [2]; 28 mm in the test with Aspergillus niger [9]; 27 mm in the test with Klebsiella pneumoniae [11]; 34 mm in the test on Curvularia lunata [12]; 26 mm in the test on Proteus vulgaris [16]; 35 mm with Fusarium solani [18]. For the same molecule, in the test with Bacillus subtilis [22], the zone of inhibition at 200 µg/disc came to 30 mm. Further, the MIC came to 100 µg/mL (≈ 247 µM) against Curvularia lunata [6]; 200 µg/mL (≈ 495 µM) against Proteus vulgaris [10]; 50 µg/mL (≈ 124 µM) in the test with Bacillus subtilis [13]; 50 µg/mL (≈ 124 µM) with Staphylococcus aureus [14]; 100 µg/mL (≈ 247 µM) in the test with Klebsiella pneumoniae [19]; 100 µg/mL (≈ 247 µM) with Fusarium solani [20]. Also, the MIC against Aspergillus niger [21] turned out to be 100 µg/mL (≈ 247 µM). The values for the inhibition in test [7] and in test [8] were 89.6% and 90.3%, respectively.

With `O=C(N[C@H](CO)[C@H](O)c1ccc([N+](=O)[O-])cc1)C(Cl)Cl` [CHLORAMPHENICOL], the zone of inhibition at 100 µg/disc in the test with Bacillus subtilis [1] was 38 mm; with Staphylococcus aureus [4], 35 mm; in the test with Proteus vulgaris [5] it was 42 mm; in the test with Klebsiella pneumoniae [17], 37 mm. For the same molecule, the zone of inhibition at 200 µg/disc came out at 41 mm with Staphylococcus aureus [2], 42 mm in the test with Klebsiella pneumoniae [11], 45 mm in the test on Proteus vulgaris [16] and 44 mm with Bacillus subtilis [22]. In addition, the MIC in the test with Proteus vulgaris [10] was 12.5 µg/mL (≈ 38.7 µM); in the test with Bacillus subtilis [13] it was 6.25 µg/mL (≈ 19.3 µM); in the test on Staphylococcus aureus [14] it was 6.25 µg/mL (≈ 19.3 µM); with Klebsiella pneumoniae [19] it was 12.5 µg/mL (≈ 38.7 µM).

Regarding `CC(=O)N1CCN(c2ccc(OCC3COC(Cn4ccnc4)(c4ccc(Cl)cc4Cl)O3)cc2)CC1` (stereo not given) [KETOCONAZOLE], the zone of inhibition at 100 µg/disc with Fusarium solani [3] is 38 mm; with Curvularia lunata [15], 41 mm; with Aspergillus niger [23] it was 36 mm. Also, the MIC in the test with Curvularia lunata [6] is 6.25 µg/mL (≈ 11.8 µM); with Fusarium solani [20], 12.5 µg/mL (≈ 23.5 µM); against Aspergillus niger [21], 6.25 µg/mL (≈ 11.8 µM). Moreover, the zone of inhibition at 200 µg/disc in the test with Aspergillus niger [9] turned out to be 39 mm; in the test on Curvularia lunata [12] it was 44 mm; in the test with Fusarium solani [18] it was 42 mm.

Take `N=C1ON=C(N)C1C(CC(=O)c1ccccc1)C(=O)c1ccccc1` (stereo not given): the zone of inhibition at 100 µg/disc with Bacillus subtilis [1] was 24 mm; in the test with Fusarium solani [3], 30 mm; with Staphylococcus aureus [4], 23 mm; in the test with Proteus vulgaris [5], 21 mm; with Curvularia lunata [15], 30 mm; in the test with Klebsiella pneumoniae [17], 23 mm. Besides, the zone of inhibition at 100 µg/disc in the test with Aspergillus niger [23] was 27 mm. The zone of inhibition at 200 µg/disc in the test on Staphylococcus aureus [2] was 26 mm; in the test on Aspergillus niger [9], 29 mm; in the test on Klebsiella pneumoniae [11], 25 mm; with Curvularia lunata [12] it was 32 mm; in the test on Proteus vulgaris [16], 24 mm; in the test with Fusarium solani [18] it was 31 mm. Besides, the zone of inhibition at 200 µg/disc in the test on Bacillus subtilis [22] is 27 mm. The inhibition turned out to be 42.3% in [7] and 43.5% in [8].

In general, MIC refers to the smallest concentration in the dilution series that meets the test's criterion for growth inhibition. A low value points to a more susceptible organism. Usually inhibition stands for the share of the control response that was lost under treatment.

(Values after ChEMBL document CHEMBL1155297, “Synthesis, antimicrobial and antioxidant activities of substituted pyrazoles, isoxazoles, pyrimidine and thioxopyrimidine derivatives” (2009).)
